Screens deposited in PubChem BioAssay by several laboratories.
This is a sample that favours compounds with a hit; in the whole collection about 11% have one here.
S1P1 ag pot: S1P1 agonists and agonism potentiators, primary screen, cell-based, primary and confirmation screens, CRE-bla reporter; hit rate 0.57% among 56,000; Sphingosine 1-phosphate receptor 1 (Homo sapiens), P21453; S1P1 CRE-bla cells, forskolin, beta-lactamase FRET, potentiator mode; S1P1 agonist co-added at EC20, 2 nM; 100% = saturating reference agonist, 0% = basal; activation, % at 9.5 µM; AID 449, 2006;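 active = activation above a cutoff set at the mean activation of all tested compounds plus 3 SD, cut at about 54% in these data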;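 also: forskolin at 4 µM as EC80 and the EC20 agonist is SEW2871; 100% = SEW2871 at its EC100 plus forskolin at EC80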
Target sequence (P21453 whole entry, looked up): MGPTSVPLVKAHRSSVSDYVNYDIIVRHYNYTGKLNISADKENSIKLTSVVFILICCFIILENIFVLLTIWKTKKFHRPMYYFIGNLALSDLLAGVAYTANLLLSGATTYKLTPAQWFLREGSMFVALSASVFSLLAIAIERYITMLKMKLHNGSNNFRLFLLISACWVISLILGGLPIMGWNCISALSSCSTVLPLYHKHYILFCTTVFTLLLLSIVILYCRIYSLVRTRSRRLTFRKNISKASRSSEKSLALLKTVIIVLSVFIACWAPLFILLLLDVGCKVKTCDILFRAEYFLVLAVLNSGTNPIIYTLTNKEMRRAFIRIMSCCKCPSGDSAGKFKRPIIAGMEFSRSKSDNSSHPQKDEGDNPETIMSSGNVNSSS
D1 allo mod: D1 CRE-luciferase signal change, two-sided – cell-based, HEK293 D1, dopamine EC30, D1 allosteric modulator project, primary screen | D(1A) dopamine receptor (Homo sapiens), P21728 | dopamine EC30 potentiation; actives deviate in either direction | B-score at 10 µM | hit rate 5.9% among 58,000 | AID 641, 2007;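 active = luminescence count or its row- and column-corrected plate score outside the 99.7% band of the plate's sample wells, on either side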
S1P3 agonist: human S1P3 receptor agonists, primary screen, cell-based, primary and confirmation, NFAT-BLA reporter | Sphingosine 1-phosphate receptor 3 (Homo sapiens), Q99500 | S1P3 NFAT-BLA reporter cells, agonism, FRET ratio; relative to 1 µM S1P, basal subtracted | AID 373, 2006 | hit rate 0.1% among 60,000 | activation, % at 4.5 µM;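 active = activation above the screen-wide mean plus 3 SD, cut at about 4.5% in these data, passing the limit was not always enough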
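Material: Human S1P3 NFAT-BLA reporter CHO cells | Incubation: Overnight plating, 4 h compound 37 °C, 2 h substrate RT | Signal: FRET β-lactamase substrate fluorescence, excitation 405 nm, 460/535 nm emission ratio, background-subtracted | Compound: 4.5 µM final, single dose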
TNAP act DEA: human TNAP enzyme activators, primary screen, biochemical, luminescent, intermediate phosphate acceptor level | activation factor at 20 µM | 64,000 tested, under 10 active | purified TNAP, CDP-star luminescence, 100 mM DEA, 30 min; active compounds read high; scale: 0 levamisole-inhibited, 1 vehicle-only enzyme | AID 813, 2007;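 active = activation factor of at least 2 at 20 µM, relative to controls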
M1 ag: M1 muscarinic receptor agonists, primary screen, CHO-M1 cells, Fluo-4 calcium, agonist mode. AID 626, 2007. B-score at 10 µM. hit rate 3% among 64,000. Fluo-4 calcium fluorescence; active compounds read high;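 active = fluorescence rise, raw or as B-score row- and column-corrected plate score, outside the 99.7% band of its plate's samples, either direction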
M1 antag: antagonists of rat M1 muscarinic receptor. Muscarinic acetylcholine receptor M1 (Rattus norvegicus), P08482. hit rate 3.4% among 64,000. B-score at 10 µM. AID 628, 2007. CHO-M1 cells, Fluo-4 calcium, ACh EC80 antagonist mode; active compounds read low;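 active = calcium fluorescence response, raw or row-and-column corrected B-score, differing from the plate sample mean either way at a set confidence level, mostly lower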
M1 ag confirm: rat M1 muscarinic receptor agonists, confirmation, CHO-M1 cells, Fluo-4 calcium, duplicate retest; AID 1488, 2009; Fluo-4 calcium fluorescence, agonist mode; actives lie on both sides; shares compounds with M1 ag; hit rate 19% among 1,700; fluorescence change (max-min) at 10 µM;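 active = fluorescence change differs from the solvent-only DMSO control mean at a set confidence level in both duplicate runs; inconclusive = differs from solvent-only control mean in just one of two runs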;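 also: an EC20 dose of acetylcholine follows compound addition during the same imaging run; raw fluorescence intensity difference in instrument units with no normalization to controls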
M4 ag counter: agonist activity at rat M4 receptor, confirmation, counter-screen for M1 allosteric modulator project, cell-based, agonist mode; shares compounds with M1 ag; CHO M4/Gqi5 cells, Fluo-4 calcium fluorescence; actives lie on both sides; fluorescence change (max-min) at 10 µM; hit rate 9% among 1,700;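 active = fluorescence change differing from the plate's solvent-only control wells at 99.7% confidence in both duplicates, whether higher or lower; inconclusive = differs from solvent controls in only one of two duplicates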
D1 PAM confirm: D1 receptor positive allosteric modulators, retest, confirmation, cell-based, HEK293 D1, CRE-luciferase, duplicate | shares compounds with D1 allo mod | dopamine EC30 potentiation; active compounds read high | luminescence at 10 µM | hit rate 88% among 2,200 | AID 642, 2007;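 active = luminescence in either of two replicates above the same-plate mean plus 3 SD of the low-dose dopamine control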
D1 no dopamine: D1 receptor agonism without dopamine, confirmation, mechanism study for D1 allosteric modulator project, cell-based, HEK293 D1, CRE-luciferase, secondary assay 1. shares compounds with D1 allo mod. luminescence, no dopamine; active compounds read high. luminescence at 10 µM. hit rate 0.8% among 1,900. AID 646, 2007; in the data active = luminescence above about 3900
Isoprot counter: isoproterenol response counter-screen activity for D1 modulators; HEK293 D1 CRE-luciferase, isoproterenol EC30 counter-screen; active compounds read high; AID 647; hit rate 63% among 2,200; luminescence at 10 µM; shares compounds with D1 allo mod;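 active = luminescence in either replicate above plate mean of wells with a partly effective reference agonist dose plus 3 SD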;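 also: isoproterenol raises cAMP through native beta-adrenoceptor Gs so signal bypasses D1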
* hit, by the source's call.

What do the screens show for `Cc1nnc(SCCn2c(N(C)Cc3ccccc3)nc3c2c(=O)[nH]c(=O)n3C)s1`?
S1P1 ag pot: -31; D1 allo mod: -0.3; S1P3 agonist: 0; TNAP act DEA: 0.9; M1 ag: -0.032; M1 antag: -0.52

Results for C=CCn1nnc2sc3c(c2c1=O)CCC(C)C3 (stereo not given) ?
TNAP act DEA: 0.9

Results for COc1cc2c(cc1OC)C1=C(C#N)CN(C3CCCCC3)CN1CC2 ?
S1P1 ag pot: -12; D1 allo mod: 4.2*; S1P3 agonist: 0; TNAP act DEA: 0.9; M1 ag: 5.1*; M1 antag: -0.4; M1 ag confirm: -7.1; M4 ag counter: -17; D1 PAM confirm: 14420*; D1 no dopamine: 1880; Isoprot counter: 7184*

What do the screens show for `CC(C)C(c1nnnn1C1CCCC1)N1CCN(C(=O)c2ccco2)CC1` (stereo not given)?
S1P1 ag pot: -8; D1 allo mod: 0.61; S1P3 agonist: -1; TNAP act DEA: 1; M1 ag: -0.76; M1 antag: 0.14

Results for CN1CCN(c2ccccc2NC(=O)C(Cc2ccccc2)n2cccc2)CC1 (stereo not given) ?
S1P1 ag pot: -23; D1 allo mod: -0.55; S1P3 agonist: 0; TNAP act DEA: 0.9; M1 ag: -0.73; M1 antag: -2.2

What do the screens show for `Nc1nc2n(n1)C(c1ccco1)CC(c1ccc(F)cc1)N2` (stereo not given)?
S1P1 ag pot: -10; D1 allo mod: 7*; S1P3 agonist: -1; TNAP act DEA: 0.9; M1 ag: 2.3*; M1 antag: 0.11; M1 ag confirm: inconclusive; M4 ag counter: inconclusive; D1 PAM confirm: 9024*; D1 no dopamine: 1664; Isoprot counter: 2560

How did Cc1ccc(S(=O)(=O)Nc2ccc(Br)cc2/C=N/n2cnnc2)cc1 do in these assays?
S1P1 ag pot: 38; S1P3 agonist: -2; TNAP act DEA: 0.9; M1 ag: 1.3; M1 antag: -0.54

What do the screens show for `O=C(Nc1ncnc2sc3c(c12)CCCCC3)c1ccco1`?
S1P1 ag pot: -8; D1 allo mod: 5.3*; S1P3 agonist: 0; TNAP act DEA: 1; M1 ag: 37*; M1 antag: -10*; M1 ag confirm: -11; M4 ag counter: -53; D1 PAM confirm: 9540*; D1 no dopamine: 1788; Isoprot counter: 2888

Results for CCOCCCNS(=O)(=O)c1ccc(NC(=O)c2ccccc2)cc1 ?
S1P1 ag pot: -62; D1 allo mod: 0.93; S1P3 agonist: -1; TNAP act DEA: 0.9; M1 ag: -1.6; M1 antag: -0.057

How did COc1cc(-c2nnc3n2N=C(c2ccccc2)CS3)cc(OC)c1OC do in these assays?
S1P1 ag pot: -18; D1 allo mod: 1.9*; S1P3 agonist: -1; TNAP act DEA: 0.9; M1 ag: 4.6*; M1 antag: -0.35; M1 ag confirm: inconclusive; M4 ag counter: -48; D1 PAM confirm: 7188*; D1 no dopamine: 1768; Isoprot counter: 3664*

Results for CCOc1ccc(CCNC(=O)c2oc3c(c2C)-c2[nH]ncc2CC3)cc1OCC ?
S1P1 ag pot: -21; D1 allo mod: 11*; S1P3 agonist: 0; TNAP act DEA: 1; M1 ag: 3.2*; M1 antag: -0.016; M1 ag confirm: -23*; M4 ag counter: -74*; D1 PAM confirm: 24696*; D1 no dopamine: 1620; Isoprot counter: 11928*

What do the screens show for `COc1ccc(N=c2oc3cc(O)ccc3cc2C(=O)NCC2CCCO2)c(OC)c1` (stereo not given)?
S1P1 ag pot: -71; D1 allo mod: 0.096; S1P3 agonist: 2; TNAP act DEA: 0.9; M1 ag: -0.66; M1 antag: 0.9

What do the screens show for `O=C(C1CCN(S(=O)(=O)c2cccc3cccnc23)CC1)N1CCn2c1nc1ccccc12`?
S1P1 ag pot: -10; D1 allo mod: 4.9*; S1P3 agonist: 1; TNAP act DEA: 0.9; M1 ag: 22*; M1 antag: 6.6*; M1 ag confirm: -11; M4 ag counter: -43; D1 PAM confirm: 12004*; D1 no dopamine: 2024; Isoprot counter: 3540*

Results for c1ccc(Cn2c(-c3ccco3)nc3nc4ccccc4nc32)cc1 ?
S1P1 ag pot: -2; D1 allo mod: 3.5*; S1P3 agonist: 2; TNAP act DEA: 0.8; M1 ag: 3.7*; M1 antag: -0.53; M1 ag confirm: inconclusive; M4 ag counter: inconclusive; D1 PAM confirm: 7452*; D1 no dopamine: 1544; Isoprot counter: 3168*

What do the screens show for `COCCCNC(=O)C1CCN(c2ncccn2)CC1`?
S1P1 ag pot: -4; D1 allo mod: 1.8*; S1P3 agonist: 0; TNAP act DEA: 0.9; M1 ag: 2.6*; M1 antag: -0.14; M1 ag confirm: -22; M4 ag counter: -51; D1 PAM confirm: 5220; D1 no dopamine: 1492; Isoprot counter: 2332
